Laboratory results from ChEMBL document CHEMBL4706565, “Anti-glioma effects of 2-aminothiophene-3-carboxamide derivatives, ANO1 channel blockers” (Eur J Med Chem, 2020).
pIC50: −log10 of the molar value. The source made the active and inactive calls. No cut-off for these calls is given here.

What was measured:
[1] = target: T1, Anoctamin-1 (Homo sapiens) (UniProt Q5XXA6); experiment: Inhibition of human ANO1 channel expressed in HEK293 cells at 10 uM incubated for 10 mins by FLIPR assay relative to control; type: cell-based
T1 sequence (whole entry): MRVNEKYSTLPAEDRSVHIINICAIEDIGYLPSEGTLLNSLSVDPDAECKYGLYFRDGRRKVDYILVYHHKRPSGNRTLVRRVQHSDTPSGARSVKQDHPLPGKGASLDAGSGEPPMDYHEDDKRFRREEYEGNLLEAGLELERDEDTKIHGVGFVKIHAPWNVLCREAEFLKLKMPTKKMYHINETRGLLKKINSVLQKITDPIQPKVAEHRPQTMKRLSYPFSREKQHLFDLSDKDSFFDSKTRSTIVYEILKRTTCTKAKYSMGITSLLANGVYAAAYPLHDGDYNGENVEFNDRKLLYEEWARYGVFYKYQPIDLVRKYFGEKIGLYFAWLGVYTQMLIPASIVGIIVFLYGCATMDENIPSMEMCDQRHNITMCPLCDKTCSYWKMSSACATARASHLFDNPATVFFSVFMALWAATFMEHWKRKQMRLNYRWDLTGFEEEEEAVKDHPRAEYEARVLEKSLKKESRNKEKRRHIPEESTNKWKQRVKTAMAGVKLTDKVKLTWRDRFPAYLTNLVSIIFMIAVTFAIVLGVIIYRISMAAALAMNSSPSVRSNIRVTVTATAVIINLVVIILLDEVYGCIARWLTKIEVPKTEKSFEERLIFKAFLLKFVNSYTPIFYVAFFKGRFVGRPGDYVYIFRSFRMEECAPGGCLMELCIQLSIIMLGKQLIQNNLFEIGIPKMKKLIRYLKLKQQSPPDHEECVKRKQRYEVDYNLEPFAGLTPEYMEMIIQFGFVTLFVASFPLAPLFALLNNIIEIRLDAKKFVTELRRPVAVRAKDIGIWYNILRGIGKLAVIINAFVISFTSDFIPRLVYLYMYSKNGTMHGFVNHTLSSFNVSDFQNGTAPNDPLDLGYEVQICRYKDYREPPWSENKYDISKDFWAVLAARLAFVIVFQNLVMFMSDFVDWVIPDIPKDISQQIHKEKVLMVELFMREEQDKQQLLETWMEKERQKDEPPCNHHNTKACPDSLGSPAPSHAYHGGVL
In short: (§1)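 HEK293 cells expressing human ANO1, 50,000 cells/well, plated overnight. Loaded with FLIPR Red membrane-potential dye in HEPES-buffered saline (pH 7.4) for 40-60 min at room temperature. Compound added for 10 min at room temperature, final DMSO 0.5%.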

[2] = target: T2, Anoctamin-1 (Homo sapiens, UniProt Q5XXA6); experiment: Inhibition of human ANO1 channel expressed in HEK293 cells incubated for 10 mins by FLIPR assay; type: cell-based; in short: as §1
T2 sequence (Q5XXA6 whole entry): T1 sequence (whole entry)

[3] = test system: U-251; experiment: Inhibition of cell invasion in human U251 cells at 10 uM incubated for 48 hrs by Boyden chamber method; type: functional
In short: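 Boyden chamber invasion: U251 cells serum-starved 24 h, then 2.5×10^5 cells seeded in 8-μm ECMatrix-coated transwells. Treated with compound at 1 or 10 μM for 48 h at 37 °C. Invasion ratio from relative fluorescence.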

[4] = target: T1, Anoctamin-1 (Homo sapiens); experiment: Induction of ANO1 degradation in human U251 cells at 10 uM preincubated with compound for 6 hrs followed by treatment with proteasome inhibitor, MG132 for 18 hrs by western blot analysis; type: cell-based; settings: U-251, time 24.0 hrs
In short: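 U251 cells (5×10^5) treated with 10 μM inhibitor for 24 h. Alternatively, treated 6 h with 10 μM inhibitor, then MG132 (20 μM, a proteasome inhibitor) for a further 18 h. NP40 lysates immunoblotted for ANO1, β-actin as loading control; band densitometry.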

[5] = target: T3, Protein tweety homolog 1 (Mus musculus) (UniProt Q9D3A9); experiment: Inhibition of GFP-fused mouse TTYH1 channel expressed in HEK293A cells assessed as inhibition of channel current amplitude at 1 to 10 uM at membrane potential of +80 mV by patch clamp electrophysiology assay; type: cell-based; settings: HEK293-A, dose 1-10 µM
T3 sequence (whole entry): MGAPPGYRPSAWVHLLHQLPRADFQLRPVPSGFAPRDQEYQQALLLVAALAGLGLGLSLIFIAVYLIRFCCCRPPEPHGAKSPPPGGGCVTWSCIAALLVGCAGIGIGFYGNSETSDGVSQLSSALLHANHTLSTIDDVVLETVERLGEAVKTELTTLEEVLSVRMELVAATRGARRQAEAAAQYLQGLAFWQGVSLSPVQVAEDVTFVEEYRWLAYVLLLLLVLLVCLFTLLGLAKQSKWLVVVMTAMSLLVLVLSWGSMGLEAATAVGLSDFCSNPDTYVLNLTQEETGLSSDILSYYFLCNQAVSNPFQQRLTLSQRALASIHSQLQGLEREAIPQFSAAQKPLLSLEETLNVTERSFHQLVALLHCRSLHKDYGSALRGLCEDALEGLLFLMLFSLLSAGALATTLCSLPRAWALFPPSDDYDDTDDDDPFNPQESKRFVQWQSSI
In short: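 Whole-cell recording at room temperature in HEK293A cells transfected with GFP-mANO1, GFP-mANO2 or GFP-mTTYH1. 1 s ramps from +80 to -80 mV, holding potential -10 mV. For ANO1/ANO2: pipette CsCl 146 mM with Ca-EGTA-NMDG, pH 7.3; bath NaCl-based, pH 7.3. For TTYH1: Tris-aspartate pipette (pH 7.2) and Tris-HCl bath (pH 7.4), with […] and BaCl2 added to block K+ channels, and hypotonic (220 mOsm/kg) bath. Washout recordings assessed reversibility.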

[6] = Antiproliferative activity against mouse primary astrocytes assessed as reduction in cell viability measured after 72 hrs by Celltiter-Glo luminescent assay; type: cell-based, Astrocyte
In short: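 Primary astrocytes isolated from adult mouse brain by a previously reported method. 5.0×10^3 cells/well, compound as 1:4 serial DMSO dilutions, CellTiter-Glo viability at 72 h.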

inhibition [1] [%]	pIC50 [2]	Activity [4]	inhibition [5]	Structure (SMILES)	inhibition at 10 µM [3] [%]	GI50 at 72 h [6] [µM]	inhibition [3]
86.9	5.51	inactive	inactive	CC(C)(C)C(=O)Nc1sc2c(c1C(N)=O)CCC(C(C)(C)C)C2 (configuration not stated)	90	94.8	–
72.2	5.63	inactive	inactive	NC(=O)c1c(NC(=S)NC(=O)c2ccc(Cl)cc2)sc2c1CCC2	–	45.1	Active
